Assay results taken from ChEMBL document CHEMBL1671676, “In vitro activity of nemonoxacin, a novel nonfluorinated quinolone, against 2,440 clinical isolates” (2009).
Converted amounts (≈) assume the structure as drawn.

How the values were obtained:
Format in all cases: functional
[1] = system: Staphylococcus epidermidis; experiment: Antibacterial activity against methicillin-resistant Staphylococcus epidermidis assessed as percent cumulative susceptible isolates at minimum inhibitory concentration of 4 ug/ml by CLSI broth microdilution method; set-up: scale not given: the % may be the effect or the level left
Streptococcus pneumoniae [2] = experiment: Antibacterial activity against Streptococcus pneumoniae assessed as percent cumulative susceptible isolates at minimum inhibitory concentration of 1 ug/ml by CLSI broth microdilution method; set-up: scale not given: the % may be the effect or the level left
Proteus mirabilis [3] = experiment: Antibacterial activity against Proteus mirabilis assessed as percent cumulative susceptible isolates at minimum inhibitory concentration of 0.06 ug/ml by CLSI broth microdilution method; set-up: scale not given: the % may be the effect or the level left
Streptococcus pneumoniae [4] = experiment: Antibacterial activity against penicillin-resistant Streptococcus pneumoniae assessed as percent cumulative susceptible isolates at minimum inhibitory concentration of 0.5 ug/ml by CLSI broth microdilution method; set-up: scale not given: the % may be the effect or the level left
[5] = system: Staphylococcus epidermidis; experiment: Antibacterial activity against methicillin-resistant Staphylococcus epidermidis assessed as percent cumulative susceptible isolates at minimum inhibitory concentration of […] by CLSI broth microdilution method; set-up: scale not given: the % may be the effect or the level left
Streptococcus pneumoniae [6] = experiment: Antibacterial activity against Streptococcus pneumoniae assessed as percent cumulative susceptible isolates at minimum inhibitory concentration of 0.03 ug/ml by CLSI broth microdilution method; set-up: scale not given: the % may be the effect or the level left
Proteus mirabilis [7] = experiment: Antibacterial activity against Proteus mirabilis assessed as percent cumulative susceptible isolates at minimum inhibitory concentration of 0.5 ug/ml by CLSI broth microdilution method; set-up: scale not given: the % may be the effect or the level left
Pseudomonas aeruginosa [8] = experiment: Antibacterial activity against Pseudomonas aeruginosa assessed as percent cumulative susceptible isolates at minimum inhibitory concentration of 4 ug/ml by CLSI broth microdilution method; set-up: scale not given: the % may be the effect or the level left
Pseudomonas aeruginosa [9] = experiment: Antibacterial activity against Pseudomonas aeruginosa assessed as percent cumulative susceptible isolates at minimum inhibitory concentration of 8 ug/ml by CLSI broth microdilution method; set-up: scale not given: the % may be the effect or the level left
[10] = system: Stenotrophomonas maltophilia; experiment: Antibacterial activity against Stenotrophomonas maltophilia assessed as percent cumulative susceptible isolates at minimum inhibitory concentration of 32 ug/ml by CLSI broth microdilution method; set-up: scale not given: the % may be the effect or the level left
Staphylococcus aureus [11] = experiment: Antibacterial activity against community-associated methicillin-resistant Staphylococcus aureus by CLSI M7-A7 broth microdilution method
Summary of the method: (§1)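 Clinical isolates tested by CLSI broth microdilution using 96-well panels of doubling drug dilutions in cation-adjusted Mueller-Hinton broth with 5% lysed horse blood. MIC was read from these panels. Panel quality control used CLSI ATCC strains, including S. pneumoniae 49619, S. aureus 29213, E. faecalis 29212 and E. coli 25922. Cumulative percentages of isolates were tabulated at each MIC.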

Streptococcus pneumoniae [12] = experiment: Antibacterial activity against Streptococcus pneumoniae by CLSI M7-A7 broth microdilution method
Summary of the method: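 Broth microdilution per CLSI guidelines on clinical isolates, using panels of doubling drug dilutions in cation-adjusted Mueller-Hinton broth with 5% lysed horse blood. MIC read per CLSI, and cumulative percentage of isolates inhibited at each concentration tabulated.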

Pseudomonas aeruginosa [13] = experiment: Antibacterial activity against Pseudomonas aeruginosa by CLSI M7-A7 broth microdilution method
Acinetobacter baumannii = experiment: Antibacterial activity against Acinetobacter baumannii by CLSI M7-A7 broth microdilution method
Staphylococcus aureus [14] = experiment: Antibacterial activity against methicillin-susceptible Staphylococcus aureus assessed as percent cumulative susceptible isolates at minimum inhibitory concentration of <=0.008 ug/ml by CLSI broth microdilution method; set-up: scale not given: the % may be the effect or the level left
Staphylococcus aureus [15] = experiment: Antibacterial activity against methicillin-resistant Staphylococcus aureus assessed as percent cumulative susceptible isolates at minimum inhibitory concentration of […] by CLSI broth microdilution method; set-up: scale not given: the % may be the effect or the level left
Staphylococcus aureus [16] = experiment: Antibacterial activity against methicillin-resistant Staphylococcus aureus assessed as percent cumulative susceptible isolates at minimum inhibitory concentration of 0.03 ug/ml by CLSI broth microdilution method; set-up: scale not given: the % may be the effect or the level left; summary of the method: as §1
Staphylococcus aureus [17] = experiment: Antibacterial activity against methicillin-resistant Staphylococcus aureus assessed as percent cumulative susceptible isolates at minimum inhibitory concentration of 2 ug/ml by CLSI broth microdilution method; set-up: scale not given: the % may be the effect or the level left
Staphylococcus aureus [18] = experiment: Antibacterial activity against methicillin-resistant Staphylococcus aureus assessed as percent cumulative susceptible isolates at minimum inhibitory concentration of 4 ug/ml by CLSI broth microdilution method; set-up: scale not given: the % may be the effect or the level left
Staphylococcus aureus [19] = experiment: Antibacterial activity against Levofloxacin-susceptible Staphylococcus aureus assessed as percent cumulative susceptible isolates at minimum inhibitory concentration of <=0.008 ug/ml by CLSI broth microdilution method; set-up: scale not given: the % may be the effect or the level left
Enterococcus faecium [20] = experiment: Antibacterial activity against Enterococcus faecium assessed as percent cumulative susceptible isolates at minimum inhibitory concentration of 8 ug/ml by CLSI broth microdilution method; set-up: scale not given: the % may be the effect or the level left
Enterococcus faecium [21] = experiment: Antibacterial activity against Enterococcus faecium assessed as percent cumulative susceptible isolates at minimum inhibitory concentration of 128 ug/ml by CLSI broth microdilution method; set-up: scale not given: the % may be the effect or the level left
Escherichia coli [22] = experiment: Antibacterial activity against Escherichia coli assessed as percent cumulative susceptible isolates at minimum inhibitory concentration of 0.03 ug/ml by CLSI broth microdilution method; set-up: scale not given: the % may be the effect or the level left
Escherichia coli [23] = experiment: Antibacterial activity against Escherichia coli assessed as percent cumulative susceptible isolates at minimum inhibitory concentration of 256 ug/ml by CLSI broth microdilution method; set-up: scale not given: the % may be the effect or the level left
Escherichia coli [24] = experiment: Antibacterial activity against Escherichia coli assessed as percent cumulative susceptible isolates at minimum inhibitory concentration of >=[…] by CLSI broth microdilution method; set-up: scale not given: the % may be the effect or the level left
Klebsiella pneumoniae = experiment: Antibacterial activity against Klebsiella pneumoniae assessed as percent cumulative susceptible isolates at minimum inhibitory concentration of <=[…] by CLSI broth microdilution method; set-up: scale not given: the % may be the effect or the level left
Staphylococcus aureus [25] = experiment: Antibacterial activity against non-levofloxacin susceptible Staphylococcus aureus assessed as percent cumulative susceptible isolates at minimum inhibitory concentration of 1 ug/ml by CLSI broth microdilution method; set-up: scale not given: the % may be the effect or the level left
Staphylococcus aureus [26] = experiment: Antibacterial activity against non-levofloxacin susceptible Staphylococcus aureus assessed as percent cumulative susceptible isolates at minimum inhibitory concentration of 4 ug/ml by CLSI broth microdilution method; set-up: scale not given: the % may be the effect or the level left
Staphylococcus aureus [27] = experiment: Antibacterial activity against community-associated methicillin-resistant Staphylococcus aureus assessed as percent cumulative susceptible isolates at minimum inhibitory concentration of […] by CLSI broth microdilution method; set-up: scale not given: the % may be the effect or the level left
Staphylococcus aureus [28] = experiment: Antibacterial activity against community-associated methicillin-resistant Staphylococcus aureus assessed as percent cumulative susceptible isolates at minimum inhibitory concentration of 0.06 ug/ml by CLSI broth microdilution method; set-up: scale not given: the % may be the effect or the level left
Staphylococcus aureus [29] = experiment: Antibacterial activity against hospital-associated methicillin-resistant Staphylococcus aureus assessed as percent cumulative susceptible isolates at minimum inhibitory concentration of 0.5 ug/ml by CLSI broth microdilution method; set-up: scale not given: the % may be the effect or the level left
Staphylococcus aureus [30] = experiment: Antibacterial activity against hospital-associated methicillin-resistant Staphylococcus aureus assessed as percent cumulative susceptible isolates at minimum inhibitory concentration of 2 ug/ml by CLSI broth microdilution method; set-up: scale not given: the % may be the effect or the level left; summary of the method: as §1
Staphylococcus aureus [31] = experiment: Antibacterial activity against hospital-associated methicillin-resistant Staphylococcus aureus assessed as percent cumulative susceptible isolates at minimum inhibitory concentration of 4 ug/ml by CLSI broth microdilution method; set-up: scale not given: the % may be the effect or the level left
[32] = system: Staphylococcus epidermidis; experiment: Antibacterial activity against methicillin-susceptible Staphylococcus epidermidis assessed as percent cumulative susceptible isolates at minimum inhibitory concentration of […] by CLSI broth microdilution method; set-up: scale not given: the % may be the effect or the level left
[33] = system: Staphylococcus epidermidis; experiment: Antibacterial activity against methicillin-susceptible Staphylococcus epidermidis assessed as percent cumulative susceptible isolates at minimum inhibitory concentration of 0.5 ug/ml by CLSI broth microdilution method; set-up: scale not given: the % may be the effect or the level left
[34] = system: Staphylococcus epidermidis; experiment: Antibacterial activity against methicillin-susceptible Staphylococcus epidermidis assessed as percent cumulative susceptible isolates at minimum inhibitory concentration of 1 ug/ml by CLSI broth microdilution method; set-up: scale not given: the % may be the effect or the level left

SMILES: C[C@H]1COc2c(N3CCN(C)CC3)c(F)cc3c(=O)c(C(=O)O)cn1c23.C[C@H]1COc2c(N3CCN(C)CC3)c(F)cc3c(=O)c(C(=O)O)cn1c23.O [LEVOFLOXACIN]
- Activity [1]: 11.1%
- Activity (Streptococcus pneumoniae [2]): 96.3%
- Activity (Proteus mirabilis [3]): 33.3%
- Activity (Streptococcus pneumoniae [4]): 53.1%

SMILES: COc1c(N2C[C@@H](C)C[C@H](N)C2)ccc2c(=O)c(C(=O)O)cn(C3CC3)c12 [NEMONOXACIN]
- Activity [5]: 11.1%
- Activity (Streptococcus pneumoniae [6]): 99.1%
- Activity (Proteus mirabilis [7]): 54.5%
- Activity (Pseudomonas aeruginosa [8]): 78.1%
- Activity (Pseudomonas aeruginosa [9]): 78.8%
- Activity [10]: 92.3%
- MIC50 (Staphylococcus aureus [11]): 0.25 µg/mL (≈ 0.673 µM)
- MIC90 (Staphylococcus aureus [11]): 0.5 µg/mL (≈ 1.35 µM)
- MIC90 (Streptococcus pneumoniae [12]): 0.015 µg/mL (≈ 0.0404 µM)
- MIC90 (Pseudomonas aeruginosa [13]): ≥ 8 µg/mL
- MIC90 (Acinetobacter baumannii): 1 µg/mL (≈ 2.69 µM)
- Activity (Staphylococcus aureus [14]): 5.6%
- Activity (Staphylococcus aureus [15]): 4.7%
- Activity (Staphylococcus aureus [16]): 6.3%
- Activity (Staphylococcus aureus [17]): 37.8%
- Activity (Staphylococcus aureus [18]): 65.4%
- Activity (Staphylococcus aureus [19]): 5.9%
- Activity (Enterococcus faecium [20]): 44.7%
- Activity (Enterococcus faecium [21]): 100%
- Activity (Escherichia coli [22]): 1.5%
- Activity (Escherichia coli [23]): 99.7%
- Activity (Escherichia coli [24]): 100%
- Activity (Klebsiella pneumoniae): 0.5%
- Activity (Staphylococcus aureus [25]): 30.6%
- Activity (Staphylococcus aureus [26]): 67.3%
- Activity (Staphylococcus aureus [27]): 16%
- Activity (Staphylococcus aureus [28]): 28%
- Activity (Staphylococcus aureus [29]): 5.1%
- Activity (Staphylococcus aureus [30]): 22.2%
- Activity (Staphylococcus aureus [31]): 57.6%
- Activity [32]: 37.2%
- Activity [33]: 93%
- Activity [34]: 95.3%
